hERG protect: hERG rescue from dofetilide block, primary screen, cell-based, CHO-hERG, FluxOR thallium flux, dofetilide IC70. Voltage-gated inwardly rectifying potassium channel KCNH2 (Homo sapiens), Q12809. dofetilide IC70 present. activation (rescue from dofetilide block), less the hit threshold, % at 10 µM. 310,000 compounds, 0.51% hits. AID 1511, 2009;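 active = activation above the mean of controls blocked by dofetilide plus 5 SD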;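 note: thallium influx through hERG after potassium depolarization seen as dye fluorescence rise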
KCNQ1 pot: potentiators or activators of KCNQ1 channel, primary screen, cell-based, thallium flux, high-throughput; Potassium voltage-gated channel subfamily KQT member 1 (Homo sapiens), P51787; CHO-K1 KCNQ1, thallium flux FluxOR fluorescence; active compounds read high; B-score at 10 µM; 310,000 compounds, 0.35% hits;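 active = fluorescence ratio B-score, a plate-corrected score, at least three library SD, with initial intensity B-score within 5 SD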
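Schedule – 37 °C overnight plating, 90-min dark dye load, 20-min compound pretreatment · System – stable KCNQ1 CHO-K1 line · Probe or stimulus – thallium- and potassium-containing depolarizing buffer · Measured by – kinetic FluxOR fluorescence, 10 s baseline plus 110 s post-stimulus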
Kir21 block: inhibitors of mouse Kir2.1 inward-rectifier potassium channel; Inward rectifier potassium channel 2 (Mus musculus), P35561; HEK293-Kir2.1, FluxOR thallium flux fluorescence; active compounds read low; B-score at 10 µM; 310,000 compounds, 0.85% hits; AID 1672, 2009;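 active = fluorescence ratio B-score at or below minus 3 SD of library scores, with starting-brightness B-score within 2 SD, cut at about -4.2 in these data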;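 note: channel flux triggered by added potassium and thallium sulfate stimulus; B-score of peak minus minimum fluorescence over baseline after thallium stimulus; more negative B-score means stronger Kir2.1 block with less thallium influx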
KCNK9 inh: KCNK9 potassium channel inhibitors, primary screen, HEK293 cells, thallium flux. Potassium channel subfamily K member 9 (Homo sapiens), Q9NPC2. FluxOR thallium flux fluorescence; active compounds read low. B-score at 10 µM. 310,000 compounds, 1.2% hits. AID 488922, 2010;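 active = ratio B-score over 3 SD below the library mean, with starting fluorescence within 5 SD of its mean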;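 note: negative B-score means less thallium flux so channel inhibition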
KCNK3 block: human KCNK3 channel inhibitors, primary screen, CHO cells, FluxOR thallium flux, B-score; FluxOR fluorescence; active compounds read low; B-score at 10 µM; 340,000 compounds, 0.84% hits;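 active = B-score under library mean minus 4 SD, starting fluorescence ratio at most library mean plus 5 SD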;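 note: more negative B-score means stronger inhibition of thallium flux through KCNK3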
Target sequence (O14649 whole entry, looked up): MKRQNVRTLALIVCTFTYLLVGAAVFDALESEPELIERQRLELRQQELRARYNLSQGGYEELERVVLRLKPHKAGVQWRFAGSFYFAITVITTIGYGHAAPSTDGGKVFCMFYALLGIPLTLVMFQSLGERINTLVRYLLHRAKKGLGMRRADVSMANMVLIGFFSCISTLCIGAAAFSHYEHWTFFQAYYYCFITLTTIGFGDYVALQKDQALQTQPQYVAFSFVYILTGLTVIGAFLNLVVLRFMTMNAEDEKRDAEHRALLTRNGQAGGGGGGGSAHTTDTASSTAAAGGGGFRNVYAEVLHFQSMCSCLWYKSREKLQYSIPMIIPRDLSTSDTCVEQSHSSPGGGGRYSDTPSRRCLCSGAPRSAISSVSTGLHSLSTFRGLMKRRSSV
KCNQ1 block: inhibitors of human KCNQ1 channel, primary screen, cell-based, thallium flux, high-throughput | 310,000 compounds, 1.3% hits | CHO-K1 KCNQ1, FluxOR thallium flux fluorescence; active compounds read high | Potassium voltage-gated channel subfamily KQT member 1 (Homo sapiens), P51787 | AID 2642, 2010 | B-score at 10 µM;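 active = compounds whose thallium flux B-score, printed positive for inhibition, exceeds three library SD while starting fluorescence stays within three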;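 note: channel opened by potassium depolarization with thallium stimulus after 20 min compound exposure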
KCNQ1 block val: KCNQ1 potassium channel inhibitors, confirmation, cell-based, Tl flux, duplicate | KCNQ1 cell line, FluxOR thallium flux fluorescence | shares compounds with KCNQ1 block | 1,600 compounds, 93% hits | inhibition, % at 10 µM | AID 588353, 2011;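 active = primary screen active, with duplicate mean exceeding buffer control mean plus 3 SD of buffer wells, cut at about 28% in these data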;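 note: 0% = buffer control ratio and 100% = XE991 inhibitor control ratio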
CHO Tl flux: thallium flux effects in parental CHO cells, counter-screen for KCNQ1 inhibitor project, cell-based, Tl flux; parental CHO-K1, FluxOR thallium flux fluorescence ratio; active compounds read low; zero means no signal rise above baseline; fluorescence ratio (Tl flux) at 10 µM; shares compounds with KCNQ1 block; 1,600 compounds, 21% hits;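 active = mean of duplicate thallium-flux fluorescence ratios in parental host cells more than 5 SD below the buffer control mean, cut at about 0.38 in these data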;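 note: ratio is peak minus minimum fluorescence divided by baseline fluorescence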
KCNQ1 ephys val: KCNQ1 channel inhibitors, confirmation, orthogonal assay, cell-based, automated electrophysiology; shares compounds with KCNQ1 block; KCNQ1-CHO cells, automated patch clamp current; calls only at 10 µM; 490 compounds, 20% hits;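 active = KCNQ1 current drop exceeding 3 SD of negative control wells, seen in both duplicate runs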;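 note: steady state current during a 2 s step from -80 to +40 mV; negative values mean current inhibition and positive values mean potentiation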
KCNQ2 inh: KCNQ2 channel inhibition, selectivity assay for KCNQ1 inhibitor project, cell-based | shares compounds with KCNQ1 block | KCNQ2 cells, FluxOR thallium flux fluorescence | inhibition, % at 10 µM | 1,600 compounds, 71% hits;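 active = mean percent inhibition of the KCNQ2 thallium signal more than 5 SD above the buffer-only control wells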;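 note: KCNQ2 expressed in CHO cells; 0% = buffer control wells and 100% = XE-991 inhibitor control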
KCNQ1 KCNE1 spec: KCNQ1/KCNE1 channel inhibition, selectivity assay for KCNQ1 inhibitor project, CHO-K1 cells, thallium flux, FluxOR; shares compounds with KCNQ1 block; 1,600 compounds, 77% hits; FluxOR thallium flux fluorescence; inhibition, % at 10 µM;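 active = mean percent inhibition of duplicate wells above the buffer-only control mean plus 3 SD of those controls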;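 note: 0% = buffer only wells and 100% = XE-991 inhibitor control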
The depositor's hits bear a star; i = inactive; / = no result given; + = active, no number. Only some compounds are listed: those with a hit (about 3.7% of all), similar ones and a draw of the others.

SMILES | hERG protect | KCNQ1 pot | Kir21 block | KCNK9 inh | KCNK3 block | KCNQ1 block | KCNQ1 block val | CHO Tl flux | KCNQ2 inh | KCNQ1 KCNE1 spec | others
O=C(NC1CCCCC1)C(c1ccco1)N(C(=O)C(F)(F)F)C1CC1 (stereo not drawn) | -9 | i | 0 | i | i | 6* | 74* | 0.47 | i | 100%*
CC(=O)c1c(N2CCOCC2)nc2ccc(Br)cc2c1-c1ccccc1 | -15 | i | 0.28 | i | i | 10* | 100* | 0.42 | 119%* | 101%* | KCNQ1 ephys val=i
CCOc1ccccc1NC(C)C(=O)NC(=O)NC1CCCCC1 (stereo not drawn) | / | / | / | / | i | / | / | / | / | /
COc1ccccc1OCCCCn1ncc2ccc(OC)c(OC)c2c1=O | -4 | i | -2.3 | i | i | i | / | / | / | /
Cc1cc(OC(C)C(=O)N(Cc2ccco2)C2CCS(=O)(=O)C2)cc(C)c1Cl (stereo not drawn) | -6 | i | 1.7 | i | i | i | / | / | / | /
C=CCN=C1CCCc2c1[nH]c1ccc(C)cc21 | -15 | i | -0.54 | i | i | 6* | 54* | 0.47 | i | 46%*
Cc1cccc(-c2nc(Nc3ccc(N4CCOCC4)cc3)c3ccccc3n2)c1 | -8 | i | 0.64 | i | i | 13* | 108* | 0.43 | 90%* | 148%* | KCNQ1 ephys val=i
N#Cc1ccccc1COC(=O)c1cccc(S(=O)(=O)N2CCCC2)c1 | / | / | / | / | i | / | / | / | / | /
COc1cc(-c2noc(C)c2C(=O)NCCc2cccs2)cc(OC)c1OC | / | / | / | / | i | / | / | / | / | /
CCc1noc(C)c1C(=O)N1CCCSC1=Nc1ccccc1C(C)C | -9 | i | -1.9 | i | i | 6* | 84* | 0.39 | 106%* | 104%*
Cc1nc(NC(=O)c2ccccc2)sc1-c1csc(NCc2ccccc2)n1 | -19 | i | -0.31 | i | i | i | / | / | / | /
CCCc1ccc(-c2cc(C(=O)N3CCN(c4ccccn4)CC3)c3ccccc3n2)cc1 | -30 | i | -0.38 | i | i | 9* | 89* | 0.45 | 114%* | 104%* | KCNQ1 ephys val=i
Nc1ccc2nc3c(=O)n(C4CCCCC4)c(=O)[nH]c3nc2c1 | -50 | i | -15 | i | i | 24* | + | 0.1* | i | i
O=C(Nc1nc(-c2ccccc2)c(C(=O)c2ccccc2)s1)c1ccc(S(=O)(=O)N2CCCC2)cc1 | -9 | i | -0.69 | i | i | 8* | 78* | 0.49 | 63%* | 96%*
O=C(CCCc1c[nH]c2ccccc12)NCC1COc2ccccc2O1 (stereo not drawn) | -9 | i | 0 | i | i | 10* | 62* | 0.44 | 74%* | 78%*
Cc1c(NS(=O)(=O)c2cc(C(=O)NCc3cccnc3)ccc2Cl)c(=O)n(-c2ccccc2)n1C | / | / | / | / | i | / | / | / | / | /
Fc1cccc(Cl)c1CNc1ccc(N2CCCC2)cc1 | -18 | i | 0.58 | i | i | 6* | 0 | 0.44 | 72%* | 40%*
COc1ccc(NC(=O)CN2C(=O)NC(c3ccccc3)(c3ccccc3)C2=O)cc1 | -6 | i | -1.6 | i | i | i | / | / | / | /
CCn1c(=O)c(CCC(=O)N2CCN(c3ccccn3)CC2)c(C)c2c(C)nn(-c3ccccc3)c21 | -10 | i | 0 | i | i | 7* | 48* | 0.44 | 93%* | 80%*
COc1ccc(CN(C)C(C)C(=O)Nc2ccc(S(=O)(=O)N3CCCCC3)cc2)cc1F (stereo not drawn) | / | / | / | / | i | / | / | / | / | /
COc1cc(OC)cc(C(=O)Nc2nc(CC(=O)NCCc3ccccc3)cs2)c1 | -23 | i | -0.46 | i | i | 15* | 48* | 0.42 | 111%* | 103%*
O=S(=O)(Nc1nc2ccccc2nc1Cl)c1cccc(C(F)(F)F)c1 | -11 | i | -0.88 | i | i | 7* | 42* | 0.43 | 63%* | 34%*
COc1cccc(NC(=O)c2nc(S(C)(=O)=O)ncc2Cl)c1 | -7 | i | -6.3* | i | i | 7* | 0 | 0.43 | i | 52%*
COc1cc(SC)ccc1C(=O)NCCOc1ccc(C)c(C)c1 | -9 | i | -1 | i | i | i | / | / | / | /
COc1ccc2c(c1)c(CC(=O)Nc1ccccc1OC)c(C)n2C(=O)c1ccc(Cl)cc1 | -7 | i | 0.43 | i | i | 7* | 43* | 0.39 | 91%* | 48%*
O=C(Nc1cccc(F)c1)OC(CN1CCCCC1)C(F)(F)F (stereo not drawn) | -10 | i | -0.63 | i | i | 7* | 80* | 0.48 | 81%* | 106%*
O=C(CSCC(=O)N1CCCCC1)OCC(=O)c1c[nH]c2ccccc12 | -2 | i | -2 | i | i | i | / | / | / | /
COc1cccc(COC(=O)C2CC(=O)N(Cc3ccc(C)cc3)C2)c1OC (stereo not drawn) | -11 | i | -0.38 | i | i | i | / | / | / | /
FC(F)(F)c1cccc(-c2nc3nc(Cl)c(Cl)nc3[nH]2)c1 | -15 | i | 0.09 | i | i | 8* | 52* | 0.54 | i | i

Screening results deposited in PubChem BioAssay by Johns Hopkins Ion Channel Center.
